Reference: PMC5120626 (Dermatology and Therapy, 2016)
Blank lines part the entries; values can stand above or below the compound they belong to.

Key:
[1] = system: primary epidermal keratinocytes; test: Keratinocyte proliferation; assay type: cell-based, human; conditions: concentrations from 100 nM to 10 µM; 72 h
Procedure, shortened: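 Primary adult human epidermal keratinocytes (log phase) at 4 × 10^3 cells/well in serum-free EpiLife with HKGS, overnight at 37 °C. Exposed to titrated test compound for 72 h. Proliferation read as DNA content with CyQUANT Direct stain. Percent inhibition normalised to 1 µM geldanamycin.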

[2] = system: B16 melanoma; test: B16 melanoma mouse model; assay type: in vivo; conditions: 0.1% in hydroalcoholic gel, topical, two consecutive days; at 3 months
Procedure, shortened: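 Female C57BL/6J mice aged 8–10 weeks received 5 × 10^5 B16 cells intradermally in the flank. Once nodules were visible, tumours were measured by caliper (volume […]) and mice split into cohorts of 8–10 with equal volumes. Treatment was topical, 20 µL of 0.1% hydroalcoholic gel on two consecutive days. The endpoint was a tumour above 250 mm3 or ulceration.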

[3] = First tier chemical stability assessment in aqueous buffer; assay type: physicochemical; conditions: aqueous buffer pH 7.4; 16 h, room temperature
[4] = system: keratinocyte differentiation markers (INVL, TGM1, FLG, LOR) in primary human epidermal keratinocytes; test: Real-time quantitative PCR of keratinocyte differentiation markers; assay type: cell-based
Procedure, shortened: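 Primary human epidermal keratinocytes in low-calcium EpiLife (0.06 mM CaCl2) were given 100 nM test compound for 72 h, with or without 500 nM bisindolylmaleimide I for 30 min beforehand. High-calcium medium (1.8 mM) served as the differentiation reference. KRT1, KRT10, INVL, TGM1, FLG and LOR measured by qPCR, normalised to PPIA, RPLP0, GAPDH and TBP and expressed relative to vehicle. Two donors.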

[5] = Stability in hydroalcoholic gel; assay type: physicochemical; conditions: for Largest single impurity (5-isomer re-arrangement product): 0.05% w/v gel, 25 °C/60%RH
Procedure, shortened: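 Hydroalcoholic gel at pH 2.8 in citrate buffer, containing benzyl alcohol and isopropanol. For assay, 0.4 g gel was dispersed in 0.1% phosphoric acid/acetonitrile 50:50 and diluted to 10.0 mL. Reverse-phase UHPLC on an HSS C18 column with a 50–95% acetonitrile gradient and UV at 220 nm, against an external reference standard. Run in duplicate.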

[6] = Distribution coefficient; assay type: physicochemical; conditions: octanol/citrate buffer, pH 3
[7] = system: UV-induced skin tumors; test: UV-induced skin cancer mouse model; assay type: in vivo; conditions: two consecutive days
[8] = Skin penetration in a Franz chamber diffusion set-up; assay type: in vitro ADME, human; conditions: 21 h
Procedure, shortened: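 Full-thickness human abdominal skin in vertical Franz cells (2 cm orifice, nine cells per treatment) at 32 °C, with stirred EpiLife plus keratinocyte supplement as receptor. 0.1% w/v hydroalcoholic gel applied for 21 h. Surface excess removed, stratum corneum tape-stripped 12 times, then epidermis and dermis heat-separated and quantified. LOQ 3 ng/biopsy; Mann–Whitney comparison.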

[9] = system: primary epidermal keratinocytes; test: Keratinocyte viability and caspase 3/7 activation; assay type: cell-based, human; conditions: growth-arresting concentrations (100 nM and above); 72 h
[10] = Local skin reaction in guinea pigs; assay type: in vivo, guinea pig; conditions: single topical application, 0.015% and 0.05% gel; hairless guinea pigs
Procedure, shortened: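 Seven female IAF hairless guinea pigs (Crl:HA-Hr Hr) received 10 µL of 0.015% or 0.05% gel, or vehicle, on five 2 cm2 flank fields, one condition per field. LSR was scored daily for up to 4 days as a composite of edema, erythema, ulceration and subcutaneous bleeding. Four animals were killed at 24 h for 4 mm punch biopsies and H&E sections.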

[11] = cited from earlier work
[12] = system: IL-8 release from primary epidermal keratinocytes; test: Keratinocyte IL-8 release; assay type: cell-based, human; conditions: relative to ingenol disoxate
Procedure, shortened: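 Primary adult human epidermal keratinocytes seeded at 1 × 10^4 cells/well in serum-free EpiLife with HKGS, overnight at 37 °C. Titrated test compound applied for 6 h. Secreted IL-8 measured by MSD 4-spot plates or HTRF. The EC50 is the concentration giving 50% of the maximum reached by a reference ingenol ester, from four experiments.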

[13] = system: Neutrophil granulocytes; test: Neutrophil granulocyte respiratory burst; assay type: cell-based; conditions: relative to ingenol disoxate
Procedure, shortened: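 Human neutrophils isolated from buffy coats by sedimentation, Lymphoprep density centrifugation and erythrocyte lysis. Plated at 2.5 × 10^5 cells/well in HBSS with Ca2+/Mg2+, 0.1% BSA and 5 mM glucose. Titrated test compound premixed with 10 µM hydroethidine for 40 min at ambient temperature; fluorescence ex 485/em 579 nm.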

[14] = Stability in phosphate buffer; assay type: physicochemical; conditions: phosphate buffer pH 7.4, 37 °C

SMILES: C/C=C(/C)C(=O)O[C@H]1C(C)=C[C@]23C(=O)[C@@H](C=C(CO)[C@@H](O)[C@]12O)[C@H]1[C@@H](C[C@H]3C)C1(C)C [Ingenol mebutate, Ingenol 3-Angelate]
growth inhibition [1]: Total growth inhibition without obvious signs of toxicity
animals remaining tumor free (overall tumor free survival) [2]: 45%
compound recovered [3]: 60%
transcription of intermediate (INVL) and late (TGM1, FLG, LOR) keratinocyte differentiation markers ([4]; 100 nM, 72 h, low calcium medium): stimulated transcription
decrease of concentration ([5]; 0.05% gel, after 6 months storage at 25 °C/60%RH): 8.0 % of label claim
Largest single impurity (5-isomer re-arrangement product) ([5]; 6 months): 5.1 area %
Largest single impurity (5-isomer re-arrangement product) ([5]; Start): 0.2 area %
logD at 24 h [6]: 3.5
antitumor effect ([7]; 0.05% gel): slightly weaker effect
antitumor effect ([7]; 0.1% gel): comparable effect
tumor clearance ([7]; topical gel, SKH1 mice, largely maintained 5 weeks post treatment): more than 50%
epidermal relative to dermal concentration ([8]; 0.1% gel): more than 100 fold
Dermal exposure level ([8]; 0.1% in hydroalcoholic gel, topical): 364 ± 64 nM
epidermal concentration level ([8]; 0.1% in hydroalcoholic gel, topical, stratum corneum removed): 100 µM
cytotoxicity or apoptosis (viability, caspase 3/7) [9]: No signs of cytotoxicity or apoptosis
local skin reaction (LSR) [10]: robust LSR response
time of peak local skin reaction [10]: 24 h

SMILES: CN(C)CCCn1cc(C2=C(c3c[nH]c4ccccc34)C(=O)NC2=O)c2ccccc21 [bisindolylmaleimide-1, bisindolylmaleimide I]
effect of pretreatment on marker induction by ingenol derivatives ([4]; 500 nM, 30 min pre-incubation before 100 nM ingenol derivatives): abolished

SMILES: CC1=C[C@]23C(=O)[C@@H](C=C(CO)[C@@H](O)[C@]2(O)[C@H]1O)[C@H]1[C@@H](C[C@H]3C)C1(C)C [Ingenol]
biological activity [11]: lacks biological activity

stability over time ([14]; 24 h): did not change over time
SMILES: CCc1noc(CC)c1C(=O)OCC1=CC2C(=O)C3(C=C(C)C(O)C3(O)C1O)C(C)CC1C2C1(C)C (stereo not shown) [compound 9, Ingenol-20-(3,5-Diethylisoxazole-4-Carboxylate)]
fold less potent in IL-8 release assay [12]: at least 150 fold
fold less potent in neutrophil activation assay [13]: at least 150 fold

20-isomer in equilibrated mixture [14]: 86–88%
SMILES: CCc1noc(CC)c1C(=O)OC1C(CO)=CC2C(=O)C3(C=C(C)C(O)C13O)C(C)CC1C2C1(C)C (stereo not shown) [compound 8, Ingenol-5-(3,5-Diethylisoxazole-4-Carboxylate)]
fold less potent in IL-8 release assay [12]: approximately tenfold
fold less potent in neutrophil activation assay [13]: ~56 fold
